KCNK9 block: human KCNK9 channel inhibition; HEK293 KCNK9, FluxOR thallium flux fluorescence; hits give low values; 310,000 compounds, 1.2% hits; B-score at 10 µM; Q9NPC2;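 active = ratio B-score over 3 SD below the library mean, with starting fluorescence within 5 SD of its mean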;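 also: negative B-score means less thallium flux so channel inhibition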
KCNQ1 inh: human KCNQ1 channel inhibition; P51787; CHO-K1 KCNQ1, FluxOR thallium flux fluorescence; hits give high values; B-score at 10 µM; 310,000 compounds, 1.3% hits; AID 2642;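 active = compounds whose thallium flux B-score, printed positive for inhibition, exceeds three library SD while starting fluorescence stays within three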;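 also: channel opened by potassium depolarization with thallium stimulus after 20 min compound exposure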
Target sequence (P51787 whole entry, looked up): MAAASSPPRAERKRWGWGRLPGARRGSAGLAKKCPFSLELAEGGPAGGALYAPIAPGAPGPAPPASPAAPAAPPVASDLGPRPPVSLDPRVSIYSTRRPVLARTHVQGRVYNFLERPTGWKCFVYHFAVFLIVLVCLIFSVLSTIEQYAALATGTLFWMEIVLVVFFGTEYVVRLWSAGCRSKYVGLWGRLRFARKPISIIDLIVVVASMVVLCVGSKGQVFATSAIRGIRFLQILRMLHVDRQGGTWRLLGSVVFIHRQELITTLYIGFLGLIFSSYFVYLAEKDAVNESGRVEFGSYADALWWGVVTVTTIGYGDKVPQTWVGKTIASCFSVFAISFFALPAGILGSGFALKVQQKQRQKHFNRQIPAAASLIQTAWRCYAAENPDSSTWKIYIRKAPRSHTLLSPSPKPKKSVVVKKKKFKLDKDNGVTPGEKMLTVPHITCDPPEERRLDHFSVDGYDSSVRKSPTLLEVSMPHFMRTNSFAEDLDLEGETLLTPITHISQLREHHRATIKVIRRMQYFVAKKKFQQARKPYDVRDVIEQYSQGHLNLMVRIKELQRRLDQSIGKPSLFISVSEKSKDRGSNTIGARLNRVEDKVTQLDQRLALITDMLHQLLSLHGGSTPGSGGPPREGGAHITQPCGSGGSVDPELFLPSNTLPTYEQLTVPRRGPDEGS
KCNQ1 pot: potentiates or activates the human KCNQ1 potassium channel. AID 2648. CHO-K1 KCNQ1, thallium flux FluxOR fluorescence; hits give high values. P51787. 310,000 compounds, 0.35% hits. B-score at 10 µM;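 active = fluorescence ratio B-score, a plate-corrected score, at least three library SD, with initial intensity B-score within 5 SD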
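Assay system: CHO-K1 cells stably expressing KCNQ1. Medium: assay buffer for compound exposure, DMSO matched across wells. Timing: 37 °C overnight plating, 90-min dark dye load, 20-min compound pretreatment. Signal: kinetic FluxOR fluorescence, 10 s baseline plus 110 s post-stimulus.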
KCNK3 inh: human KCNK3 channel inhibition, primary screen; CHO-KCNK3 thallium flux, FluxOR fluorescence; hits give low values; B-score at 10 µM; 340,000 compounds, 0.84% hits; AID 602410;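 active = B-score under library mean minus 4 SD, starting fluorescence ratio at most library mean plus 5 SD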;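 also: more negative B-score means stronger inhibition of thallium flux through KCNK3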
hERG rescue: hERG (human) protection from proarrhythmic block. Q12809. CHO-hERG, FluxOR thallium flux, dofetilide IC70 present. activation (rescue from dofetilide block), less the hit threshold, % at 10 µM. 310,000 compounds, 0.51% hits. AID 1511;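 active = activation above the mean of controls blocked by dofetilide plus 5 SD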;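 also: thallium influx through hERG after potassium depolarization seen as dye fluorescence rise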
KCNK3 confirm: human KCNK3 channel inhibition, confirmation assay; shares compounds with KCNK3 inh; CHO-KCNK3 thallium flux, FluxOR fluorescence; 0% buffer, 100% carvedilol maximal block; ratio percent of control, % at 10 µM; 2,400 compounds, 99% hits;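 active = ratio percent of control, averaged over triplicates, above buffer control mean plus 5 SD, cut at about 64% in these data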;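 also: ratio is the fluorescence rise from min to max over baseline after thallium stimulus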
KCNK3 uninduced: counter-screen for KCNK3 inhibitors: effect in non-induced cells; shares compounds with KCNK3 inh; non-induced KCNK3 parental cells, FluxOR thallium flux; hits give low values; thallium flux ratio (lower = more inhibition) at 10 µM; 2,400 compounds, 40% hits; AID 651747;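 active = thallium flux ratio, averaged over three wells, more than 5 SD below the buffer control mean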;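 also: host cells are CHO cells without KCNK3 induction; ratio is peak minus trough fluorescence over baseline then normalized to buffer controls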
* marks the source's active call; other numbers are inactive results; i = inactive; · = not tested or not shown. A selection: hits, their analogues and other compounds. The true share with any hit is near 3.1%.

SMILES	KCNK9 block	KCNQ1 inh	KCNQ1 pot	KCNK3 inh	hERG rescue	KCNK3 confirm	KCNK3 uninduced
CCOc1cc(/C=N/NS(=O)(=O)c2ccccc2)ccc1OS(=O)(=O)c1ccc(C)cc1	i	i	i	-9.4*	-13	102*	i
Cc1cccc(C(=O)Nc2cccc(OC(=O)c3cccc(C)c3)c2)c1	-7.9*	i	i	-9.8*	-4	111*	0.15*
Cc1sc(NC(=O)CSC2=NCCS2)nc1-c1ccccc1	i	i	i	i	-7	·	·
CCc1ccc(-c2cc(C)no2)cc1S(=O)(=O)N1CCN(c2ccccc2F)CC1	i	i	i	-8.8*	-13	81*	i
Nc1nc2ncc(C(=O)c3cc(Cl)cc(Cl)c3O)cc2s1	i	i	i	i	-14	·	·
Cc1ccc(-c2cc(C(=O)Nc3cccnc3)c3ccccc3n2)s1	i	i	i	-12*	-26	100*	0.13*
CC1=CC(C#N)(C#N)C(C#N)(C#N)C(c2ccccc2)N1 (centres undefined)	i	i	i	·	-10	·	·
Cc1cccn2c(=O)c3cc(C(=O)NCC4CCCO4)c(=N)n(C4CCCC4)c3nc12 (centres undefined)	i	i	i	i	-10	·	·
O=C1N(Cc2cccc(Cl)c2)C[C@@H]2C[C@@H](c3ccco3)N3CCC[C@@]123	i	i	i	-9.2*	-8	88*	i
Nc1cc(S(=O)(=O)N2CCCCC2)ccc1Oc1ccc(Cl)cc1	i	i	i	-9*	-23	112*	i
Cc1ccc(/C=C2/C(=O)ON=C2c2ccccc2)o1	i	i	i	-10*	-11	122*	i
CN(C)c1cc(N/N=C\c2ccccc2)nc(N(C)C)n1	i	i	i	i	-17	·	·
CCOc1ccc(NC(=O)Nc2cc(C(=O)O)ccc2N2CC3CC(C2)c2cccc(=O)n2C3)cc1 (centres undefined)	i	i	i	i	-6	·	·
O=S(=O)(c1cc(Br)ccc1Br)N1CCCCCC1	i	i	i	-11*	-4	129*	0.14*
O=C(Cc1cccs1)Nc1cccc(-c2nc3ccccc3o2)c1	i	i	i	-8.8*	-5	133*	0.14*
COCc1cc(C)nc(SCc2ccc(Br)cc2)c1C#N	i	i	i	-11*	-8	106*	i
N#C/C(=C\c1ccc(O)cc1)c1nc2ccccc2o1	i	i	i	-11*	-18	130*	0.12*
O=C(Nc1ccc2nc(SCc3ccc(Cl)cc3)sc2c1)c1ccccc1C(=O)N1CCOCC1	i	6*	i	-8.7*	-23	97*	i
CCOC(=O)N1CCN(C(=O)CSCC(=O)Nc2nc(-c3ccc(-c4ccccc4)cc3)cs2)CC1	i	6*	i	-10*	-15	117*	0.15*
CCOC(=O)N1CCc2c(sc3c2c(=O)n(Cc2ccccc2)c(=O)n3CC(=O)NCC2CCCO2)C1 (centres undefined)	i	i	i	i	-11	·	·
O=C(O)CCNC(=O)c1ccc(Br)o1	i	i	i	i	4	·	·
CCN(CC)c1ccc(NC(=O)COc2ccc(C#N)cc2)cc1S(=O)(=O)Nc1ccc(OC)cc1	i	i	i	i	-2	·	·
Clc1cnc(N/N=C/c2ccco2)c(Cl)c1	i	i	i	i	-4	·	·
O=C(CSc1nncs1)NC(=O)NCc1ccco1	i	i	i	i	-7	·	·
C/C(=N\NC(=O)CCC(=O)Nc1ccccc1)c1cccs1	i	i	i	i	-6	·	·
SMILES	KCNK9 block	KCNQ1 inh	KCNQ1 pot	KCNK3 inh	hERG rescue	KCNK3 confirm	KCNK3 uninduced
COc1ccc(C2Nc3ccccc3C(=O)N2c2ccc(C)cc2)cc1Cn1nnc2ccccc21 (centres undefined)	i	i	i	-8.8*	-12	111*	0.16*
CCOC(=O)CCSc1nc(C)cc(C(F)(F)F)c1C#N	i	i	i	i	-9	·	·
COc1ccc(NC(=O)c2oc3ccccc3c2CSC)cc1S(=O)(=O)N1CCOCC1	·	·	·	i	·	·	·
CCOc1cc(/C=C2\C(=O)ON=C2c2ccccc2)cc(Br)c1O	i	6*	i	-8.8*	-32	135*	0.098*
O=C(OCC(=O)N1CCC(Cc2ccccc2)CC1)c1cncc(Br)c1	·	·	·	i	·	·	·
CCn1c(SCC(=O)Nc2cccc(F)c2)nc2c(c1=O)SC(C)C2 (centres undefined)	i	i	i	-8.9*	-7	88*	i
O=C(COC(=O)/C=C/c1ccco1)NCCN1C(=O)CSC1=O	·	·	·	i	·	·	·
Cn1cccc1-c1nc2ccc(NC(=O)c3ccccc3)cc2[nH]1	i	i	i	-11*	-19	103*	i
COc1ccc(NC(=O)CSc2nnc(NC(=O)C3CCC3)s2)c(OC)c1	i	i	i	i	-5	·	·
Cc1c(Nc2cc(Cl)c3nonc3c2[N+](=O)[O-])c(=O)n(-c2ccccc2)n1C	·	·	·	-18*	·	145*	0.096*
Cc1ccc(-c2cc(-c3ccccc3)nc(Cl)n2)cc1	i	i	i	-11*	-7	130*	0.11*
O=C(O)c1ccccc1-c1nc2ccccc2[nH]1	i	i	i	i	-3	·	·
CC(C)C(=O)Nc1cc2c3c(c1)CCN3C(=O)CC2	i	i	i	i	-4	·	·
CCOC(=O)c1cnc(-n2nc(C)cc2C)nc1NC1CCCC1	i	i	i	-9.4*	-30	131*	0.11*
CCOC(=O)Cc1csc(NC(=O)COc2ccc(OC)cc2)n1	i	i	i	i	-6	·	·
COc1ccc(C2CC(=O)C=C(NCCC(C)C)C2)cc1 (centres undefined)	i	i	i	-22*	-15	111*	i
Oc1ccc(-c2nc(=S)[nH][nH]2)cc1	i	i	i	i	-7	·	·
